Source: ChEMBL document CHEMBL3525931, “Stereoselective interaction of pantoprazole with ABCG2. II. In vitro flux analysis” (Drug Metab Dispos, 2012)

Experiments:
[1] = target: T1, Broad substrate specificity ATP-binding cassette transporter ABCG2 (Homo sapiens, UniProt Q9UNQ0); assay: Observed permeability in MDCK2 cells expressing human ABCG2 assessed as ABCG2-mediated basolateral to apical transport at 10 uM after 0.5 to 1 hrs by HPLC method; type: ADME, cell-based; conditions: mdck-ii
T1 sequence (Q9UNQ0 whole entry): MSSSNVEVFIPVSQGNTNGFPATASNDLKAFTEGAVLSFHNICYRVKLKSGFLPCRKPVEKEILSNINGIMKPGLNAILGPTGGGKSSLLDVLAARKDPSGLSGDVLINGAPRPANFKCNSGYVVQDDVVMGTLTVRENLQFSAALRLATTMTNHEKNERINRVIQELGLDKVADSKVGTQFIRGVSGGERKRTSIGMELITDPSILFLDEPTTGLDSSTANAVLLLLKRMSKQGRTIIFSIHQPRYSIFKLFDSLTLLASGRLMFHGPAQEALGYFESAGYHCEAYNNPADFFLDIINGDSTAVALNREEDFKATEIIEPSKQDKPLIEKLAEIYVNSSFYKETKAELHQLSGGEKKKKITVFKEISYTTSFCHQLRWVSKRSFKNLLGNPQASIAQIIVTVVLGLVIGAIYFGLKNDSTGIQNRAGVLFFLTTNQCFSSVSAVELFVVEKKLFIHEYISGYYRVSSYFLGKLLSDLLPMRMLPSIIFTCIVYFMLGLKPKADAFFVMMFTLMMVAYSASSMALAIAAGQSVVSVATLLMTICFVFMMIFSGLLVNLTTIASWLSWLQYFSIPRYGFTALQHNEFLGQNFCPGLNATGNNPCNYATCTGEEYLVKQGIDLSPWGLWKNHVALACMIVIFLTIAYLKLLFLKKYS
In short: (§1)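 Mock (empty pcDNA3.1) or rat Abcg2/human ABCG2-transfected MDCKII, G418-selected, seeded on 3.0-μm Transwell filters at 1.0×10^6 cells/well, grown 4 days to TEER >200 Ω·cm². Single isomer loaded apical or basolateral in serum-free Opti-MEM I with 0.2 μCi/ml [3H]mannitol, 37°C 5% CO2. Receiver sampled at 0.5 and 1 h. Quantified by HPLC-UV 290 nm. Permeability = initial rate/(area × donor concentration). Efflux ratio = B→A rate / A→B rate. n = 3, mean ± S.D.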

[2] = target: T1, Broad substrate specificity ATP-binding cassette transporter ABCG2; assay: Observed permeability in MDCK2 cells expressing human ABCG2 assessed as ABCG2-mediated basolateral to apical transport at 200 uM after 0.5 to 1 hrs by HPLC method; type: ADME, cell-based; conditions: mdck-ii; in short: as §1

| Compound | Papp [1] | Papp [2] |
| --- | --- | --- |
| COc1ccnc(C[S@@+]([O-])c2nc3cc(OC(F)F)ccc3[nH]2)c1OC | 246 uL/hr/cm2 | 179 uL/hr/cm2 |
| COc1ccnc(C[S@+]([O-])c2nc3cc(OC(F)F)ccc3[nH]2)c1OC | 255 uL/hr/cm2 | 132 uL/hr/cm2 |
